Calls of active or inactive are those of the source. No cut-off for these calls is given here. *1 amine or outer side, *2 acyl side, *3 side chain or, on linkers, in order; H or OH if unused. Where a SMILES comes first, the peptide text is derived from it. Bridges are numbered along the chain shown (N, C = ends). [ ]: non-standard residue; d: D form. The star is where a group is joined. dLeu(3R-OH) = CC(C)[C@@H](O[*:3])[C@@H](N[*:1])C(=O)[*:2]; Gln(3S,4R-Me2) = C[C@H]([C@H](N)C(=O)O)[C@@H](C)C(N)=O; dTyr(βR-OMe) = CO[C@H](c1ccc(O)cc1)[C@@H](N)C(=O)O; Pip(4S-Cl) = O=C(O)[C@@H]1C[C@@H](Cl)CCN1; X1 = CCC(C)/C=C(C)/C=C\C(O)C(C)(O)C(=O)*; Abu(3R-NH2) = C[C@@H](N)[C@H](N)C(=O)O; NMeT = CN[C@H](C(=O)O)[C@@H](C)O
What was measured:
[1] = Cytotoxicity against human TZM-bl cells after 24 hrs by MTT assay; type: functional, cell-based
In short: (§1)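 MTT kit assay. Cells seeded at 2 × 10^4/well, adhered 18 h, then exposed for 3 h (fusion-assay conditions) or 24 h (neutralization-assay conditions). Medium then replaced or diluted 3-fold with fresh growth medium, followed by 72 h further culture. Viability read at A570 after MTT.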

[2] = test system: Bacillus subtilis; test: Antimicrobial activity against Bacillus subtilis ATCC 49343 at 5 ug per disk after 18 hrs by disk diffusion method; type: functional, organism-based
In short: (§2)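 Modified disk diffusion. Bacteria: 500 µL of 24 h culture in 100 mL Antibiotic Medium 2 with 1% agar at 55 °C; C. albicans in Sabouraud dextrose agar at 55 °C. 10 mL seeded agar poured per dish, cooled 1 h. Compounds applied at 1–25 µg; zones of inhibition measured after 18 h at 37 °C.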

[3] = test system: Staphylococcus aureus; test: Antimicrobial activity against Staphylococcus aureus ATCC 25923 at 25 ug per disk after 18 hrs by disk diffusion method; type: functional, organism-based; in short: as §2
[4] = test system: Human immunodeficiency virus 1; test: Inhibition of HIV LAV in BSC1 cells after 2.5 hrs by cell fusion assay; type: functional, organism-based; conditions: Human immunodeficiency virus 1, LAV, BSC-1, 2.5 h
[5] = Cytotoxicity against african green monkey BSC1 cells after 3 hrs by MTT assay; type: cell-based; conditions: chlorocebus aethiops, bsc-1, 3 h; in short: as §1
[6] = test system: Escherichia coli; test: Antimicrobial activity against Escherichia coli ATCC 8739 at 25 ug per disk after 18 hrs by disk diffusion method; type: functional, organism-based; in short: as §2
[7] = test system: Pseudomonas aeruginosa; test: Antimicrobial activity against Pseudomonas aeruginosa ATCC 15442 at 25 ug per disk after 18 hrs by disk diffusion method; type: functional, organism-based; in short: as §2
[8] = test system: Human immunodeficiency virus 1; test: Inhibition of HIV SF162 in TZM-bl cells after 48 hrs by neutralization assay; type: functional, organism-based; conditions: Human immunodeficiency virus 1, SF162, TZM-bl
In short: (§3)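 Env-pseudotyped viral particles (HXB2, CXCR4-using; SF162, CCR5-using) added with varying inhibitor concentrations (in H2O or 20% EtOH in H2O) to TZM-bl cells (CD4, CXCR4, CCR5) after overnight plating at 37 °C. Luciferase luminescence (RLU) read after 48 h at 37 °C. Duplicate or triplicate, on at least two different days.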

[9] = test system: Candida albicans; test: Antifungal activity against Candida albicans ATCC 90027 at 5 ug per disk after 18 hrs by disk diffusion method; type: functional; conditions: ATCC 90027, 18 h, read-out: IZ; in short: as §2
[10] = test system: Human immunodeficiency virus 1; test: Inhibition of HIV HXB2 in TZM-bl cells after 48 hrs by neutralization assay; type: functional, organism-based; conditions: Human immunodeficiency virus 1, HXB2, TZM-bl; in short: as §3
[11] = test system: HCT-116; test: Cytotoxicity against human HCT116 cells by MTT assay; type: functional, cell-based; in short: as §1
[12] = test system: Bacillus subtilis; test: Antimicrobial activity against Bacillus subtilis ATCC 49343 at 1 ug per disk after 18 hrs by disk diffusion method; type: functional; conditions: ATCC 49343, 18 h, read-out: IZ
In short: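 Modified disk diffusion: 24 h bacterial culture seeded (500 µL per 100 mL) into Antibiotic Medium 2 with 1% agar at 55 °C, 10 mL poured into square dishes, cooled 1 h. Compound applied to disks (1–25 µg range tested); chloramphenicol 10 µg disk as control. Incubated 37 °C, 18 h; inhibition zone diameters measured.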

IC50 [4] [µM] | IC50 [8] [µM] | IC50 [10] [µM] | Structure (SMILES) | IC50 [1] [µM] | Activity [2] | Activity [3] | Activity [5] | Activity [6] | Activity [7] | zone of inhibition at 5 µg/disc [9] [mm] | IC50 [11] [µM] | zone of inhibition at 1 µg/disc [12] [mm]
0.041 | 0.4 | 0.14 | CCC(C)/C=C(C)/C=C\C(O)C(C)(O)C(=O)NCC(=O)N[C@H](C(=O)N[C@H](C(=O)N[C@H](C(=O)N[C@H]1C(=O)N[C@H](COC)C(=O)NCC(=O)N[C@@H](C)C(=O)N(C)[C@@H]([C@@H](C)O)C(=O)N[C@H]([C@H](OC)c2ccc(O[C@@H]3O[C@@H](C)[C@H](O)[C@@H](O)[C@H]3O)cc2)C(=O)N2CC[C@H](Cl)C[C@H]2C(=O)O[C@@H]1C(C)C)[C@@H](C)[C@@H](C)C(N)=O)[C@@H](C)N)[C@@H](C)O (stereo not given in full) [MIRABAMIDE A] | 1.8 | Active | inactive | Non-toxic | inactive | inactive | 9 | 2.22 | 
> 10 | > 50 | > 50 | C/C=C(\NC(=O)[C@@H](NC(=O)CNC(=O)C(C)(O)C(O)/C=C\C(C)=C\C(C)CC)[C@@H](C)O)C(=O)N[C@H](C(=O)N[C@H]1C(=O)N[C@H](COC)C(=O)NCC(=O)N[C@@H](C)C(=O)N(C)[C@@H]([C@@H](C)O)C(=O)N[C@H]([C@H](OC)c2ccc(O[C@@H]3O[C@@H](C)[C@H](O)[C@@H](O)[C@H]3O)cc2)C(=O)N2CC[C@H](Cl)C[C@H]2C(=O)O[C@@H]1C(C)C)[C@@H](C)[C@@H](C)C(N)=O (stereo not given in full) [MIRABAMIDE B] |  | Active | inactive | Non-toxic | inactive | inactive | 9 |  | 
3.9 | 1.31 | 0.189 | CCC(C)/C=C(C)/C=C\C(O)C(C)(O)C(=O)NCC(=O)N[C@H](C(=O)N[C@H](C(=O)N[C@H](C(=O)N[C@H]1C(=O)N[C@H](COC)C(=O)NCC(=O)N[C@@H](C)C(=O)N(C)[C@@H]([C@@H](C)O)C(=O)N[C@H]([C@H](OC)c2ccc(O[C@@H]3O[C@@H](C)[C@H](O)[C@@H](O)[C@H]3O)cc2)C(=O)N2CCCC[C@H]2C(=O)O[C@@H]1C(C)C)[C@@H](C)[C@@H](C)C(N)=O)[C@@H](C)N)[C@@H](C)O (stereo not given in full) [MIRABAMIDE D] | 3.9 |  | inactive | Non-toxic | inactive | inactive |  |  | 9
0.073 |  |  | CCC(C)/C=C(C)/C=C\C(O)C(C)(O)C(=O)NCC(=O)N[C@H](C(=O)N[C@H](C(=O)N[C@H](C(=O)N[C@H]1C(=O)N[C@H](COC)C(=O)NCC(=O)N[C@@H](C)C(=O)N(C)[C@@H]([C@@H](C)O)C(=O)N[C@H]([C@H](OC)c2ccc(O)cc2)C(=O)N2CCCC[C@H]2C(=O)O[C@@H]1C(C)C)[C@@H](C)[C@@H](C)C(N)=O)[C@@H](C)N)[C@@H](C)O (stereo not given in full) [PAPUAMIDE A] |  |  | inactive | Non-toxic | inactive | inactive |  | 3.5 | 

Structure (SMILES) | IC50 [4] [µM] | IC50 [8] [µM] | IC50 [10] [µM] | IC50 [1] [µM] | Activity [2] | Activity [3] | Activity [5] | Activity [6] | Activity [7] | zone of inhibition at 5 µg/disc [9] [mm] | IC50 [11] [µM] | zone of inhibition at 1 µg/disc [12] [mm]
CCC(C)/C=C(C)/C=C\C(O)C(C)(O)C(=O)NCC(=O)N[C@H](C(=O)N[C@H](C(=O)N[C@H](C(=O)N[C@H]1C(=O)N[C@H](COC)C(=O)NCC(=O)N[C@@H](C)C(=O)N(C)[C@@H]([C@@H](C)O)C(=O)N[C@H]([C@H](OC)c2ccc(O)cc2)C(=O)N2CC[C@H](Cl)C[C@H]2C(=O)O[C@@H]1C(C)C)[C@@H](C)[C@@H](C)C(N)=O)[C@@H](C)N)[C@@H](C)O (stereo partly drawn) [MIRABAMIDE C] (X1-GT[Abu(3R-NH2)][Gln(3S,4R-Me2)][dLeu(3R-OH)][dS](Me)GA[NMeT][dTyr(βR-OMe)][Pip(4S-Cl)]; ester 5-C) | 1.3 | 1.01 | 0.144 | 2.2 |  | inactive | Non-toxic | inactive | inactive | 9 |  | 9

— ChEMBL document CHEMBL1141334, “Mirabamides A-D, depsipeptides from the sponge Siliquariaspongia mirabilis that inhibit HIV-1 fusion” (J Nat Prod, 2007)
